High-throughput results as filed in PubChem.
OX1R antag-1: OX1R (human) antagonism; O43613; OX1R-expressing cells, FRET antagonist read-out; inhibition, % at 6.6 µM; hit rate 1.8% among 330,000; AID 485270; in the data active means inhibition mostly above about 38%, no sharp cut-off; inactive means mostly below about 40%;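 further: 0% = agonist challenge alone and 100% = reference antagonist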
Target sequence (O43613 whole entry, looked up): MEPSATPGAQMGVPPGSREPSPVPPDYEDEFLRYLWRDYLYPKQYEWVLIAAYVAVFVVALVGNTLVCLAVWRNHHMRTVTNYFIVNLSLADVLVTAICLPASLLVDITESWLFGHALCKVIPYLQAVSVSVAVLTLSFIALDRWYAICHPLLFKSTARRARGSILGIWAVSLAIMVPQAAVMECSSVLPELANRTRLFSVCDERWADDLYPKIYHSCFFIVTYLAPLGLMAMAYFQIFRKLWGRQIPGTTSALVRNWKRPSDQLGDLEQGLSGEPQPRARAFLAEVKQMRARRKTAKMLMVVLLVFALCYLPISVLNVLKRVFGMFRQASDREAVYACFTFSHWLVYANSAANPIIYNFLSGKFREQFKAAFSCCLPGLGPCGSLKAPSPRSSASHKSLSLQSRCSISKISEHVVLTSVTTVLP
GPR7 antag: blocks human GPR7 receptor signaling; P48145; GPR7-expressing cells, fluorescence antagonist assay; inhibition, % at 4.4 µM; hit rate 1.1% among 290,000; in the data active means inhibition above about 16%, passing the limit was not always enough;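 further: cells stimulated with the agonist NPW; 0% = agonist with vehicle and 100% = vehicle without agonist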
TAAR1 agonist: human TAAR1 agonism | hit rate 0.99% among 360,000 | AID 624467 | Q96RJ0 | CHO RD-HGA16 TAAR1, Fluo-8 calcium fluorescence; vehicle wells 0%, saturating PEA agonist 100% | activation, % at 3 µM;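 active means activation above the mean activation of all test compounds in the run plus 3 SD, cut at about 38% in these data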
Target sequence (Q96RJ0 whole entry, looked up): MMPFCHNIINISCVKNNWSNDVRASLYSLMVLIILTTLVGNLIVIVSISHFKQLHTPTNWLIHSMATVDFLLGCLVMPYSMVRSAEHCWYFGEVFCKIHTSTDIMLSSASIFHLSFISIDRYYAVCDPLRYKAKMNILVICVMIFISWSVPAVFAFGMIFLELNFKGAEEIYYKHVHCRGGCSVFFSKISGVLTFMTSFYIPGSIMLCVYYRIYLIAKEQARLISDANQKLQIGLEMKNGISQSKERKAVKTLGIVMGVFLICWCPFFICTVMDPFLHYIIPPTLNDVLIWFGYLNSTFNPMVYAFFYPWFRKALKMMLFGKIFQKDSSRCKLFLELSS
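System: CHO-derived RD-HGA16 cells with stable Gα16 and human TAAR1 / Times: 17-24 h plating, Fluo-8 75 min 37 °C, 30 min RT / Technique: calcium-sensitive Fluo-8 signal, excitation 470-495, emission 515-575 nm / Measure: % activation relative to PEA EC100 response / Benchmarks: DMSO and PEA EC100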
TAAR1 antagonist: antagonists of human TAAR1 | Q96RJ0 | CHO RD-HGA16 TAAR1, Fluo-8 calcium fluorescence, antagonist | inhibition, % at 3 µM | hit rate 1.5% among 360,000;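 active means inhibition above a per-plate cutoff, the mean inhibition of test compounds on that plate plus 3 SD, cut at about 49% in these data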;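 further: 0% = DMSO plus EC80 beta-PEA response and 100% = DMSO alone without agonist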
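Test system – hTAAR1-expressing CHO RD-HGA16 cells, Gα16-coupled · Also added – β-PEA at EC80 concentration, post-compound challenge · Compound – 3 µM, single point · Incubation – dye loading 75 min at 37 °C, then 30 min room temperature · Measured by – Fluo-8 intracellular calcium dye fluorescence, real-time kinetic reads · Benchmarks – vehicle and agonist controls · Replicates – singlicate, one well per test compound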
CHO parental Ca: signal in parental CHO cells, OX1R antagonist counter-screen; AID 463079; parental CHO-K1, ATP-induced calcium, Fluo-8 fluorescence; hit rate 0.63% among 330,000; inhibition, % at 5.6 µM;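 active means inhibition above that plate's mean sample inhibition plus 3 SD, cut at about 26% in these data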;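 further: 0% = ATP-challenged DMSO wells and 100% = DMSO wells without ATP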
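Assay system: parental CHO cells; Read-out basis: percent inhibition of ATP-evoked calcium rise, normalized to controls; Benchmarks: ATP and no-ATP DMSO wells; Compound dosing: single nominal dose of 5.6 µM per compound; Signal: Fluo-8 calcium dye fluorescence; Also added: ATP as calcium-mobilizing challenge; Repeats: singlicate.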
OX1R antag-2: human HCRTR1 antagonism; O43613; CHO/OX1R cells, Fluo-8 calcium fluorescence, orexin A; inhibition, % at 5 µM; hit rate 0.43% among 330,000; AID 434989;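 active means inhibition above its plate's threshold, mean inhibition of all tested compounds on the plate plus 3 SD, cut at about 37% in these data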;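 further: 0% = orexin A challenge wells and 100% = SB-334867-A antagonist wells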
OX1R HTRF conf: confirmation of human orexin 1 receptor antagonists, HTRF format; hit rate 49% among 1,800; AID 492964; inhibition, % at 6.6 µM; OX1R-expressing cells, HTRF antagonist assay; shares compounds with OX1R antag-1; in the data active means inhibition above about 55%;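 further: CHO cells expressing OX1R stimulated with orexin A at about EC80; 0% = agonist challenge alone and 100% = reference antagonist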
CHO-K1 HTRF cnt: counter-screen for OX1R antagonists: effect in parental CHO-K1 cells. HTRF counterscreen. hit rate 48% among 1,800. shares compounds with OX1R antag-1. AID 493232. inhibition, % at 6.6 µM; in the data active means inhibition above about 17%;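 further: 0% = agonist challenge with vehicle and 100% = vehicle alone without agonist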
Starred values were filed as active, the others as inactive; x = no result shown. Rows were chosen to be rich in hits. Some 4.6% of all compounds tested hit in one or more screens of this group.

SMILES	OX1R antag-1	GPR7 antag	TAAR1 agonist	TAAR1 antagonist	CHO parental Ca	OX1R antag-2	OX1R HTRF conf	CHO-K1 HTRF cnt
O=C(Nc1ccc(F)cc1)C(c1cccc(F)c1)N1CCN(Cc2c(F)cccc2Cl)CC1 (centres undefined)	x	x	-0.6	-27.7	x	x	x	x
O=[N+]([O-])c1cccc(-c2ccc3nnc(SCc4ccccn4)n3n2)c1	77.0*	-5.5	2.8	-7.4	-11.3	-17.6	45.5	35.6*
O=C(N/N=C/c1cccnc1)c1ccc([N+](=O)[O-])cc1	106.5*	1.5	3.7	-2.5	-2.0	-14.2	37.4	81.8*
O=[N+]([O-])c1cccc(OCc2cn3cccnc3n2)c1	129.7*	-7.5	1.1	-18.5	-6.8	-13.2	30.4	27.4*
COc1ccc(-n2nc([N+](=O)[O-])c(=NCCc3ccc(OC)c(OC)c3)n2O)cc1	84.4*	-2.2	4.5	-19.8	0.5	-8.6	46.2	54.5*
COc1ccc(C(=O)c2ccccc2)c2c(O)ccc(C(=O)c3ccccc3)c12	104.5*	-5.3	13.3	11.3	6.2	18.3	59.6*	6.4
COc1ccc(NC(=O)Nc2ccc(F)c(Cl)c2)cc1	20.4	6.4	12.1	29.1	8.1	10.1	x	x
CCCS(=O)(=O)NC(=O)C1(C)CCN(C(=O)c2ccccc2OC(F)(F)F)C1 (centres undefined)	x	x	1.6	-9.7	x	x	x	x
CCOC(=O)N1CCC(NC(=O)C(NS(=O)(=O)c2cccc3nsnc23)c2ccccc2)CC1 (centres undefined)	91.2*	-17.0	8.9	-12.7	-14.7	-27.1	34.5	13.3
COc1cccc(C=NNC(=S)NC2CC3CCC2C3)c1O (centres undefined)	x	x	-0.4	-20.3	x	x	x	x
Cc1cccc(C)c1-n1nnnc1C(c1ccnc2ccccc12)N(CCN(C)C)Cc1ccccc1 (centres undefined)	x	x	5.0	-9.8	x	x	x	x
O=C(NC(O)C(=O)c1ccccc1)c1ccc(F)cc1 (centres undefined)	12.3	-2.5	-0.9	-6.8	-3.5	-2.4	x	x
COc1cc(/C=C/c2sc3ccccc3[n+]2CCCS(=O)(=O)[O-])ccc1O	86.2*	15.6	8.9	1.1	5.7	9.3	58.9*	99.1*
CCN(CCCNC(=O)C1CCN(S(=O)(=O)c2cccc3nonc23)CC1)Cc1ccccc1	91.7*	4.9	12.7	-2.3	-11.9	-15.9	29.1	43.8*
O=C(O)c1ccc(NC(=O)c2ccc3c(c2)C(=O)N(CC2CCCO2)C3=O)cc1 (centres undefined)	78.4*	-0.8	6.3	-14.1	-5.2	-16.3	34.4	31.7*
COc1ccc(CCNC(=O)CCN2C(=O)c3cccc4cccc(c34)C2=O)cc1OC	7.3	-13.7	1.9	6.8	-3.6	5.2	x	x
COc1ccccc1Cc1c(C(C)(C)C)nc2c(C)cc(Br)cn12	x	x	0.7	-10.1	x	x	x	x
COP(=O)(OC)C(Nc1ccc([N+](=O)[O-])cc1)c1ccccc1 (centres undefined)	11.4	7.6	3.3	-1.3	-19.3	-6.9	x	x
CNS(=O)(=O)c1cc2c3c(cccc3c1)C(=O)NC2=O	130.2*	-5.8	2.2	-6.3	-4.1	-1.7	51.0	77.9*
COC(=O)[C@@]12C[C@@H](CC(=O)NCc3ccc(OC)c(OC)c3)C(=O)N(Cc3ccccc3)C1=CCC(C)(C)C2	x	x	0.0	-18.7	x	x	x	x
COc1ccc(Nc2ccc(N3C(=O)CC(C)C3=O)cc2[N+](=O)[O-])cn1 (centres undefined)	78.4*	0.2	4.6	-2.8	11.7	-13.3	41.2	38.9*
Cc1c(Cl)c([N+](=O)[O-])nn1Cc1ccc(C(=O)N/N=C\c2ccccn2)o1	18.1	-9.3	6.9	-18.5	19.7	-19.6	x	x
NC(=O)[C@@H]1CCCCNc2c(F)cc([N+](=O)[O-])cc2C(=O)N[C@@H](CC(=O)O)C(=O)N[C@@H](CCC(=O)O)C(=O)N1	109.6*	-5.3	x	x	10.6	-14.1	33.8	33.4*
CC[n+]1ccc(/C=C2\Sc3ccccc3N2CCCS(=O)(=O)[O-])c2ccccc21	96.6*	-0.2	-0.2	16.1	7.8	11.3	43.7	14.9
COC(=O)c1sccc1NC(=O)Nc1cccc(C(C)=O)c1	82.0*	-14.7	11.2	25.2	1.6	13.2	67.4*	8.3
SMILES	OX1R antag-1	GPR7 antag	TAAR1 agonist	TAAR1 antagonist	CHO parental Ca	OX1R antag-2	OX1R HTRF conf	CHO-K1 HTRF cnt
Cc1cc(=O)oc2c3c(cc(OCC(=O)NCCN4CCOCC4)c12)OC(C)(C)CC3	18.7	1.2	0.8	1.1	-10.0	-15.2	x	x
O=[n+]1c2c(n([O-])c3cc(F)ccc31)CCCC2	81.8*	-0.1	0.2	9.6	-1.6	-9.1	36.3	53.7*
CCN(CC)c1ccc(NC(=O)c2cc3ccccc3o2)c(C)c1	79.7*	-13.6	25.9	23.2	-1.1	2.4	58.5*	9.4
CC1=C(C(=O)OCc2ccccc2)C(c2ccc(C)o2)C2=C(CCCC2=O)N1 (centres undefined)	17.1	3.0	-1.8	-0.8	-13.0	-21.4	x	x
O=C(/C=C(\Nc1ccc(F)cc1)c1ccccc1)c1ccccc1	x	x	-1.1	18.6	x	x	x	x
O=C1C(Oc2ccccc2)C(c2cccs2)N1Cc1ccc2c(c1)OCO2 (centres undefined)	11.1	-11.1	14.2	35.7	23.9	42.7	x	x
CCCCc1c(-c2ccccc2OC)ncn1Cc1c(F)cccc1F	x	x	1.1	5.8	x	x	x	x
O=C(CN1C(=O)C2C3CC(C(Br)C3Br)C2C1=O)N1CCOCC1 (centres undefined)	12.8	-0.6	3.2	5.0	-6.3	14.1	x	x
Cc1ccc[n+](-c2nc3ccccc3nc2C(=C=[N-])C#N)c1	96.3*	-8.7	1.5	-17.3	3.7	5.2	35.5	40.5*
O=C(/C=C/c1ccc([N+](=O)[O-])cc1)Nc1cccnc1	95.1*	0.9	12.4	5.4	-14.2	8.2	44.3	26.6*
CCOC(=O)/C(=C\Nc1cccc(OCc2ccccc2)c1)NC(=O)c1ccccc1	x	x	2.0	23.2	x	x	x	x
Cc1cc(NC(=O)COC(=O)[C@H](Cc2c[nH]c3ccccc23)NC(=O)c2ccc(F)cc2)no1	2.6	0.8	5.2	7.6	0.3	3.5	x	x
Nc1[nH]c(C(=O)c2ccccc2)c(-c2ccccc2[N+](=O)[O-])c1C(=O)NCCc1c[nH]c2ccccc12	x	x	9.8	22.4	x	x	x	x
CCOC(=O)/C=c1\s/c(=C(\C#N)C(=O)NC)n(-c2ccccc2)c1=O	40.1	-14.3	-0.8	15.9	-4.5	-11.2	x	x
CCOC(=O)c1nnn(-c2ccc([N+](=O)[O-])cc2)c1C	111.0*	-11.8	1.6	-20.6	1.7	-6.7	41.8	54.4*
COc1ccc(CNn2c(C)nc3ccccc3c2=O)cc1	17.6	-2.9	5.5	27.5	-18.8	6.5	x	x
O=C(O)c1ccc(NC2=C(n3nnc4ccccc43)C(=O)c3ccccc3C2=O)cc1	173.5*	-15.6	1.8	-7.6	5.9	-13.2	53.2	55.9*
